Test results taken from ChEMBL document CHEMBL1828575, “Design, synthesis and antiproliferative activities of biarylolefins based on polyhydroxylated and carbohydrate scaffolds” (Eur J Med Chem, 2011).
Values belong to the compound of their own block, whether it stands above or below them. Active and inactive are the calls of the source. The rule behind the calls is not given here.

Legend:
HL-60 [1] = assay: Cytotoxicity against human HL60 cells at 10^-5 M after 72 hrs by MTS assay; format: functional; details: HL-60, 72 h, read-out: GI
In short: (§1)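 Cells grown in RPMI with 10% fetal calf serum, penicillin, streptomycin and fungizone under 5% CO₂. Plated in 96-well plates and dosed 24 h later with compound in DMSO (1% final DMSO; controls got DMSO alone). After 72 h, MTS was added for 3 h at 37 °C and A490 read. Inhibition = (1 − OD treated/OD control) × 100, in triplicate.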

HT-29 [2] = assay: Cytotoxicity against human HT-29 cells at 10^-5 M after 72 hrs by MTS assay; format: functional; details: HT-29, 72 h, read-out: GI; in short: as §1
HCT-15 [3] = assay: Cytotoxicity against human HCT15 cells at 10^-6 M after 72 hrs by MTS assay; format: functional; details: HCT-15, 72 h, read-out: GI; in short: as §1
HT-29 [4] = assay: Cytotoxicity against human HT-29 cells at 10^-6 M after 72 hrs by MTS assay; format: functional; details: HT-29, 72 h, read-out: GI; in short: as §1
[5] = Cytotoxicity against human HL60R cells at 10^-5 M after 72 hrs by MTS assay; format: functional, HL-60; details: read-out: GI; in short: as §1
Ovis aries [6] = species: Ovis aries; assay: Inhibition of sheep brain tubulin polymerization at 10 uM
In short: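 Microtubule protein from sheep brain, purified by two assembly/disassembly cycles (37 °C/0 °C), in 100 mM MES pH 6.6, 1 mM EGTA, 0.5 mM MgCl₂. Compounds in DMSO were tested at a single concentration, with incubation at 37 °C for 10 min and then 0 °C for 5 min before measuring assembly rate, following a modified Guénard protocol.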

HCT-116 [7] = assay: Cytotoxicity against human HCT116 cells at 10^-5 M after 72 hrs by MTS assay; format: functional; details: HCT-116, 72 h, read-out: GI; in short: as §1
MCF7 [8] = assay: Cytotoxicity against human MCF7 cells at 10^-5 M after 72 hrs by MTS assay; format: functional; details: MCF7, 72 h, read-out: GI
K562 [9] = assay: Cytotoxicity against human K562 cells at 10^-6 M after 72 hrs by MTS assay; format: functional; details: K562, 72 h, read-out: GI; in short: as §1
OVCAR-8 [10] = assay: Cytotoxicity against human OVCAR8 cells at 10^-6 M after 72 hrs by MTS assay; format: functional; details: OVCAR-8, 72 h, read-out: GI
In short: (§2)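 Preliminary screen at 10^-5 and 10^-6 M. Cells were grown in RPMI with 10% fetal calf serum plus penicillin, streptomycin and fungizone under 5% CO₂, plated in 96-well plates, and dosed 24 h later from DMSO stocks (1% DMSO final, same in controls). After 72 h, MTS was added for 3 h at 37 °C and absorbance read at 490 nm. Inhibition was calculated as (1 − OD treated/OD control) × 100, in triplicate.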

PC-3 [11] = assay: Cytotoxicity against human PC3 cells at 10^-6 M after 72 hrs by MTS assay; format: functional; details: PC-3, 72 h, read-out: GI; in short: as §2
[12] = Cytotoxicity against human HL60R cells at 10^-6 M after 72 hrs by MTS assay; format: functional; details: read-out: GI; in short: as §1
SF-268 [13] = assay: Cytotoxicity against human SF268 cells at 10^-6 M after 72 hrs by MTS assay; format: functional; details: SF-268, 72 h, read-out: GI; in short: as §2
[14] = Cytotoxicity against human MDA231 cells at 10^-5 M after 72 hrs by MTS assay; format: functional; details: MDA-MB-231, 72 h, read-out: GI; in short: as §2
K562 [15] = assay: Cytotoxicity against human K562 cells at 10^-5 M after 72 hrs by MTS assay; format: functional; details: K562, 72 h, read-out: GI; in short: as §1
HCT-15 [16] = assay: Cytotoxicity against human HCT15 cells at 10^-5 M after 72 hrs by MTS assay; format: functional; details: HCT-15, 72 h, read-out: GI; in short: as §1
SK-OV-3 [17] = assay: Cytotoxicity against human SKOV3 cells at 10^-5 M after 72 hrs by MTS assay; format: functional; details: SK-OV-3, 72 h, read-out: GI; in short: as §2
PC-3 [18] = assay: Cytotoxicity against human PC3 cells at 10^-5 M after 72 hrs by MTS assay; format: functional; details: PC-3, 72 h, read-out: GI; in short: as §2
MIA PaCa-2 [19] = assay: Cytotoxicity against human MIAPaCa2 cells at 10^-5 M after 72 hrs by MTS assay; format: functional; details: MIA PaCa-2, 72 h, read-out: GI
HCT-116 [20] = assay: Cytotoxicity against human HCT116 cells at 10^-6 M after 72 hrs by MTS assay; format: functional; details: HCT-116, 72 h, read-out: GI; in short: as §1
MCF7 [21] = assay: Cytotoxicity against human MCF7 cells at 10^-6 M after 72 hrs by MTS assay; format: functional; details: MCF7, 72 h, read-out: GI
A549 [22] = assay: Cytotoxicity against human A549 cells at 10^-6 M after 72 hrs by MTS assay; format: functional; details: A549, 72 h, read-out: GI; in short: as §1
[23] = Cytotoxicity against human MDA231 cells at 10^-6 M after 72 hrs by MTS assay; format: functional; details: MDA-MB-231, 72 h, read-out: GI; in short: as §2
HL-60 [24] = assay: Cytotoxicity against human HL60 cells at 10^-6 M after 72 hrs by MTS assay; format: functional; details: HL-60, 72 h, read-out: GI; in short: as §1
A549 [25] = assay: Cytotoxicity against human A549 cells at 10^-5 M after 72 hrs by MTS assay; format: functional; details: A549, 72 h, read-out: GI; in short: as §1
SF-268 [26] = assay: Cytotoxicity against human SF268 cells at 10^-5 M after 72 hrs by MTS assay; format: functional; details: SF-268, 72 h, read-out: GI; in short: as §2
OVCAR-8 [27] = assay: Cytotoxicity against human OVCAR8 cells at 10^-5 M after 72 hrs by MTS assay; format: functional; details: OVCAR-8, 72 h, read-out: GI; in short: as §2
SK-OV-3 [28] = assay: Cytotoxicity against human SKOV3 cells at 10^-6 M after 72 hrs by MTS assay; format: functional; details: SK-OV-3, 72 h, read-out: GI; in short: as §2
MIA PaCa-2 [29] = assay: Cytotoxicity against human MIAPaCa2 cells at 10^-6 M after 72 hrs by MTS assay; format: functional; details: MIA PaCa-2, 72 h, read-out: GI
Ovis aries [30] = species: Ovis aries; assay: Inhibition of sheep brain tubulin polymerization at 17 uM

tubulin polymerization inhibition call (active/not active) (Ovis aries [6]): inactive
Compound: COc1cc(C(=C(CO)CO)c2cc(OC)c(OC)c(OC)c2)cc(OC)c1OC
inhibition of growth at 10 µM (HL-60 [1]): 40%
inhibition of growth at 10 µM (HT-29 [2]): 0%
inhibition of growth at 1 µM (HCT-15 [3]): 8%
inhibition of growth at 1 µM (HT-29 [4]): 0%
inhibition of growth at 10 µM [5]: 0%
inhibition of growth at 10 µM (HCT-116 [7]): 0%
inhibition of growth at 10 µM (MCF7 [8]): 31%
inhibition of growth at 1 µM (K562 [9]): 4%
inhibition of growth at 1 µM (OVCAR-8 [10]): 0%
inhibition of growth at 1 µM (PC-3 [11]): 18%
inhibition of growth at 1 µM [12]: 17%
inhibition of growth at 1 µM (SF-268 [13]): 13%
inhibition of growth at 10 µM [14]: 42%
inhibition of growth at 10 µM (K562 [15]): 25%
inhibition of growth at 10 µM (HCT-15 [16]): 22%
inhibition of growth at 10 µM (SK-OV-3 [17]): 14%
inhibition of growth at 10 µM (PC-3 [18]): 26%
inhibition of growth at 10 µM (MIA PaCa-2 [19]): 0%
inhibition of growth at 1 µM (HCT-116 [20]): 6%
inhibition of growth at 1 µM (MCF7 [21]): 8%
inhibition of growth at 1 µM (A549 [22]): 0%
inhibition of growth at 1 µM [23]: 0%
inhibition of growth at 1 µM (HL-60 [24]): 17%
inhibition of growth at 10 µM (A549 [25]): 13%
inhibition of growth at 10 µM (SF-268 [26]): 35%
inhibition of growth at 10 µM (OVCAR-8 [27]): 0%
inhibition of growth at 1 µM (SK-OV-3 [28]): 13%
inhibition of growth at 1 µM (MIA PaCa-2 [29]): 0%

tubulin polymerization inhibition call (active/not active) (Ovis aries [6]): inactive
inhibition (Ovis aries [30]): Active
Compound: COc1ccc(C(=C(CO)CO)c2cc(OC)c(OC)c(OC)c2)cc1O

tubulin polymerization inhibition call (active/not active) (Ovis aries [6]): inactive
Compound: COc1cc(C(=C(COC(C)=O)COC(C)=O)c2cc(OC)c(OC)c(OC)c2)cc(OC)c1OC
inhibition of growth at 10 µM (HL-60 [1]): 39%
inhibition of growth at 10 µM (HT-29 [2]): 4%
inhibition of growth at 1 µM (HCT-15 [3]): 19%
inhibition of growth at 1 µM (HT-29 [4]): 0%
inhibition of growth at 10 µM [5]: 36%
inhibition of growth at 10 µM (HCT-116 [7]): 17%
inhibition of growth at 10 µM (MCF7 [8]): 44%
inhibition of growth at 1 µM (K562 [9]): 12%
inhibition of growth at 1 µM (OVCAR-8 [10]): 0%
inhibition of growth at 1 µM (PC-3 [11]): 7%
inhibition of growth at 1 µM [12]: 11%
inhibition of growth at 1 µM (SF-268 [13]): 26%
inhibition of growth at 10 µM [14]: 69%
inhibition of growth at 10 µM (K562 [15]): 29%
inhibition of growth at 10 µM (HCT-15 [16]): 48%
inhibition of growth at 10 µM (SK-OV-3 [17]): 23%
inhibition of growth at 10 µM (PC-3 [18]): 44%
inhibition of growth at 10 µM (MIA PaCa-2 [19]): 10%
inhibition of growth at 1 µM (HCT-116 [20]): 0%
inhibition of growth at 1 µM (MCF7 [21]): 5%
inhibition of growth at 1 µM (A549 [22]): 0%
inhibition of growth at 1 µM [23]: 0%
inhibition of growth at 1 µM (HL-60 [24]): 15%
inhibition of growth at 10 µM (A549 [25]): 22%
inhibition of growth at 10 µM (SF-268 [26]): 53%
inhibition of growth at 10 µM (OVCAR-8 [27]): 24%
inhibition of growth at 1 µM (SK-OV-3 [28]): 8%
inhibition of growth at 1 µM (MIA PaCa-2 [29]): 0%
